# Experimental data: ChEMBL document CHEMBL1135714, “New neplanocin analogues. 12. Alternative synthesis and antimalarial effect of (6'R)-6'-C-methylneplanocin A, a potent AdoHcy hydrolase inhibitor” (J Med Chem, 2002)
# Columns and labels:
# [1] = The compound was tested for survival of the ICR mice (infected with Plasmodium berghei) as a symptom indicative of toxicity on day 4, at a dose of 1.0 mg/kg/day; format: functional, Mus musculus
# In short: (§1)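 P. berghei (NK 65 strain)-infected ICR mice, groups of five; compound in DMSO given intraperitoneally once daily for four consecutive days starting day 0; five infected DMSO-dosed mice as controls; survival counted on day 4 as toxicity indicator; Giemsa-stained tail blood smears, 1 × 10⁴ erythrocytes per film, for parasitemia.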
# [2] = The compound was tested for survival of the ICR mice (infected with Plasmodium berghei) as a symptom indicative of toxicity on day 4, at a dose of 20 mg/kg/day; format: functional, Mus musculus; in short: as §1
# [3] = The compound was tested for the dose required to cause 50% suppression of Plasmodium berghei growth in mice.; format: functional, Mus musculus
# In short: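 Four-day suppressive test in ICR mice infected with P. berghei NK 65, five per group. DMSO solutions were injected intraperitoneally daily on days 0–3 at 0.1–20 mg/kg/day, against infected DMSO-dosed controls. Day-4 parasitemia came from Giemsa-stained tail-blood smears, 1 × 10⁴ erythrocytes per film. EC50 is the dose giving 50% suppression of parasite growth.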
# Plasmodium berghei [4] = assay: Parasitaemia (%) in tail blood smears from Plasmodium berghei infected ICR mice (Mus musculus) after 4 days; format: functional
# In short: (§2)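 P. berghei NK 65-infected ICR mice, five per group. Compounds in DMSO were given intraperitoneally once daily for four consecutive days from day 0, at 0.1–20 mg/kg/day. Five infected DMSO-dosed mice served as controls. On day 4, Giemsa-stained tail-blood thin films were read by microscopy, with 1 × 10⁴ erythrocytes counted per film, to give % parasitemia.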
# Plasmodium berghei [5] = assay: Parasitaemia (%) in tail blood smears from Plasmodium berghei infected ICR mice (Mus musculus) at 0.1-mg/kg/day for 4 days; format: functional; in short: as §2
# Plasmodium berghei [6] = assay: Parasitaemia (%) in tail blood smears of Plasmodium berghei infected ICR mice (Mus musculus) at 2 mg/kg/day after 4 days; format: functional; in short: as §2
# Plasmodium berghei [7] = assay: Parasitaemia (%) in tail blood smears of Plasmodium berghei infected ICR mice (Mus musculus) at 10 mg/kg/day after 4 days; format: functional; in short: as §2
# [8] = The compound was tested for survival of the ICR mice (infected with Plasmodium berghei) as a symptom indicative of toxicity on day 4, at a dose of 2 mg/kg/day; format: functional, Mus musculus; in short: as §1
# Plasmodium berghei [9] = assay: Parasitaemia (%) in tail blood smears of Plasmodium berghei infected ICR mice (Mus musculus) at 1.0 mg/kg/day after 4 days; format: functional; in short: as §2
# [10] = The compound was tested for survival of the ICR mice (infected with Plasmodium berghei) as a symptom indicative of toxicity on day 4, at a dose of 0.5 mg/kg/day; format: functional, Mus musculus; in short: as §1
# [11] = The compound was tested for survival of the ICR mice (infected with Plasmodium berghei) as a symptom indicative of toxicity on day 4, at a dose of 5 mg/kg/day; format: functional, Mus musculus; in short: as §1
# [12] = The compound was tested for survival of the ICR mice (infected with Plasmodium berghei) as a symptom indicative of toxicity on day 4, at a dose of 0.1 mg/kg/day; format: functional, Mus musculus; in short: as §1
# Plasmodium falciparum = assay: In vitro antimalarial activity against Plasmodium falciparum
# [13] = The compound was tested for survival of the ICR mice (infected with Plasmodium berghei) as a symptom indicative of toxicity on day 4, at a dose of 10 mg/kg/day; format: functional, Mus musculus; in short: as §1
# Vero = assay: The compound was tested for cytotoxicity against monkey kidney cell line ( Vero ).; format: functional, cell-based; settings: Chlorocebus sabaeus
# Plasmodium berghei [14] = assay: Parasitaemia (%) in tail blood smears of Plasmodium berghei infected ICR mice (Mus musculus) at 5 mg/kg/day after 4 days; format: functional; in short: as §2
# Plasmodium berghei [15] = assay: Parasitaemia (%) in tail blood smears from Plasmodium berghei infected ICR mice (Mus musculus) at 0.5-mg/kg/day for 4 days; format: functional; in short: as §2
# [16] = tested on: KATO III stomach cancer cell line; assay: The compound was tested for cytotoxicity against the growth of human gastric carcinoma cell line ( KATO III ).; format: functional, cell-based
# Plasmodium berghei [17] = assay: Parasitaemia (%) in tail blood smears of Plasmodium berghei infected ICR mice (Mus musculus) at 0.5 mg/kg/day after 4 days; format: functional; in short: as §2
# Plasmodium berghei [18] = assay: Parasitaemia (%) in tail blood smears of Plasmodium berghei infected ICR mice (Mus musculus) at 20 mg/kg/day after 4 days; format: functional; in short: as §2
# Plasmodium berghei [19] = assay: Parasitaemia (%) in tail blood smears from Plasmodium berghei infected ICR mice (Mus musculus) at 0.1 mg/kg/day for 4 days; format: functional; in short: as §2
# [20] = The compound was tested for survival of the ICR mice (infected with Plasmodium berghei) as a symptom indicative of toxicity on day 4, at different doses 20 mg/kg/day; format: functional, Mus musculus; in short: as §1
# Plasmodium berghei [21] = assay: Percent parasitaemia in tail blood smears from Plasmodium berghei infected ICR mice (Mus musculus) at 0.5-mg/kg/day after 4 days; format: functional; in short: as §2
smiles,measurement,setting,value
C[C@@H](O)C1=C[C@@H](n2cnc3c(N)ncnc32)[C@H](O)[C@@H]1O,Survival,[1],5
same,Survival,[2],2
same,EC50,[3],1 mg/kg/day
same,Parasitemia,Plasmodium berghei [4],21%
same,Parasitemia,Plasmodium berghei [5],21%
same,Parasitemia,Plasmodium berghei [6],5%
same,Parasitemia,Plasmodium berghei [7],2%
same,Survival,[8],5
same,Parasitemia,Plasmodium berghei [9],10%
same,Survival,[10],5
same,Survival,[11],5
same,Survival,[12],5
same,IC50,Plasmodium falciparum,100 nM
same,Survival,[13],5
same,IC50,Vero,> 1.8 mM
same,Parasitemia,Plasmodium berghei [14],2%
same,Parasitemia,Plasmodium berghei [15],21%
same,IC50,[16],1100 nM
CCN(CC)CCCC(C)Nc1ccnc2cc(Cl)ccc12 (stereo not given) [CHLOROQUINE],Survival,[1],5
same,Survival,[2],5
same,EC50,[3],1.8 mg/kg/day
same,Parasitemia,Plasmodium berghei [4],21%
same,Parasitemia,Plasmodium berghei [6],7%
same,Parasitemia,Plasmodium berghei [17],20%
same,Parasitemia,Plasmodium berghei [7],2%
same,Survival,[8],5
same,Parasitemia,Plasmodium berghei [18],1%
same,Parasitemia,Plasmodium berghei [9],18%
same,Survival,[10],5
same,Survival,[11],5
same,Parasitemia,Plasmodium berghei [19],21%
same,Survival,[12],5
same,Survival,[13],5
same,Parasitemia,Plasmodium berghei [14],3%
Nc1ncnc2c1ncn2[C@@H]1C=C(CO)[C@@H](O)[C@H]1O [NEOPLANOCIN A],Survival,[1],5
same,EC50,[3],> 5 mg/kg/day
same,Parasitemia,Plasmodium berghei [4],21%
same,Parasitemia,Plasmodium berghei [5],20%
same,Parasitemia,Plasmodium berghei [6],21%
same,Survival,[20],0
same,Survival,[8],5
same,Parasitemia,Plasmodium berghei [21],21%
same,Parasitemia,Plasmodium berghei [9],21%
same,Survival,[10],5
same,Survival,[11],5
same,Survival,[12],5
same,IC50,Plasmodium falciparum,200 nM
same,Survival,[13],0
same,Parasitemia,Plasmodium berghei [14],12%
same,IC50,[16],220 nM
